The source of these data is ChEMBL document CHEMBL2150936, “Anticancer activity of small amphipathic β²,²-amino acid derivatives” (Eur J Med Chem, 2012).

SMILES strings stand for the structures. pEC50, pIC50: −log10 of the molar value.

Assay [1] is described as follows: Hemolytic activity in human RBC assessed as hemoglobin release. It is filed as ADME, cell-based, Erythrocyte. The following applies: for pEC50: Homo sapiens, Erythrocyte, read-out: EC50; for EC50: erythrocyte. A digest of the protocol: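 Heparinized human blood was washed three times in PBS pre-warmed to 37 °C to remove plasma. Compounds were dissolved in PBS and mixed with the RBCs to a final 1% v/v erythrocytes. Samples were incubated for 1 h at 37 °C with agitation, then centrifuged. Hemoglobin release was read at 405 nm, relative to 0.1% v/v Triton X-100 (positive control) and PBS (negative control).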

For assay [2], the system named is Ramos. Nature of the assay: Selectivity index, ratio of EC50 for human MRC5 cells to IC50 for human Ramos cells. It is filed as functional. The gist of the method: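 Ramos cells were seeded at 4 × 10^5 cells/ml in serum-free RPMI-1640, and compounds in RPMI-1640 were added at once. MRC-5 fibroblasts were seeded at 1 × 10^5 cells/ml in MEM with 10% FBS, grown overnight, and the medium was then replaced with compound. Both were incubated 4 h at 37 °C, 5% CO2, then given MTT for 2 h. Formazan was dissolved in acidic isopropanol and read at 590 nm. Survival was expressed relative to the untreated medium control. SI = MRC-5 EC50 / Ramos IC50.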

In assay [3] the test system is Ramos. The assay is described as follows: Cytotoxicity against human Ramos cells after 4 hrs by MTT assay. It is filed as functional, cell-based. The gist of the method: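 Ramos Burkitt's lymphoma cells, kept in suspension in RPMI 1640 with 10% FBS, were seeded at 4 × 10^5 cells/ml in serum-free RPMI 1640. Compounds in RPMI-1640 were added immediately, then 4 h at 37 °C, 5% CO2. MTT was added for a further 2 h, formazan dissolved in acidic isopropanol (0.04 N HCl), and A590 read. Survival was calculated against untreated medium control; 1% Triton X-100 served as positive control.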

A further assay has as its system MRC5. Nature of the assay: Cytotoxicity against human MRC5 cells after 4 hrs by MTT assay. It is filed as cell-based. The settings on record: MRC5, 4 h. A digest of the protocol: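 MRC-5 embryonic lung fibroblast monolayers in MEM with 10% FBS were seeded at 1 × 10^5 cells/ml, grown overnight, then medium was replaced with compound solution. Exposure was 4 h at 37 °C, 5% CO2, then MTT for 2 h. Formazan was dissolved in acidic isopropanol (0.04 N HCl) and absorbance read at 590 nm. Background-corrected viability was taken relative to medium-only control, with Triton X-100 as positive control.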
(Tetrazolium assays rely on reduction of a dye to a coloured formazan, in cell work by metabolically active cells.)

The test system of assay [4] is Ramos. Nature of the assay: Selectivity index, ratio of EC50 for human RBC to IC50 for human Ramos cells. It is filed as functional. The gist of the method: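 Ramos IC50 came from a 4 h MTT assay: cells at 4 × 10^5 cells/ml in serum-free RPMI-1640, compounds added at once, 37 °C, 2 h MTT, read at 590 nm. RBC EC50 came from hemoglobin release at 405 nm: 1% v/v washed human erythrocytes in PBS, 1 h at 37 °C, Triton X-100 reference. SI = RBC EC50 / Ramos IC50.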

Usually pEC50 stands for −log10 of the EC50, conventionally taken in molar units. One may read the pIC50 as the IC50 on a negative log10 scale, so that one unit is a factor of ten. Low readings indicate a large IC50, high ones a small IC50. On to `NCCCNC(=O)C(CN)(Cc1ccc2ccccc2c1)Cc1ccc2ccccc2c1`, for which the results for the pEC50 (in assay [1]; with MRC5) were 3.35 and 5.18, respectively. Moreover, the “Selectivity Index” value with Ramos [2] is recorded as 1.5; in the assay on Ramos [4], 104. This compound also showed a pIC50 with Ramos [3] of 5.37.

For `CN(C)CCOC(=O)C(CN)(Cc1ccc(C(F)(F)F)cc1)Cc1ccc(C(F)(F)F)cc1`, the values for the negative-log EC50 (pEC50) (in assay [1]; in the assay with MRC5) were 3.36 and 5.09, respectively. Besides, the “Selectivity Index” value in the assay with Ramos [2] amounted to 3.6; with Ramos [4], 190. Also, in the assay on Ramos [3], the pIC50 was 5.64.

For the compound `CC(C)(C)c1ccc(CC(CN)(Cc2ccc(C(C)(C)C)cc2)C(=O)N[C@@H](CCCNC(=N)N)C(N)=O)cc1`, the pEC50 in assay [1] was < 3.18; in the assay with MRC5 it was 3.80. Moreover, the entries for the “Selectivity Index” value in the assay with Ramos [2] and in the assay with Ramos [4] were 1.2 and >4.8, respectively. The pIC50 in the assay on Ramos [3] was 3.87.

In the case of `N=C(N)NCCCNC(=O)C(CNC(=N)N)(Cc1ccc(C(F)(F)F)cc1)Cc1ccc(C(F)(F)F)cc1`, the EC50 result in assay [1] is listed as “ND(Insoluble)”. The “Selectivity Index” value with Ramos [2] is listed as 2.2. Moreover, in the assay on Ramos [3], the negative-log IC50 (pIC50) was 4.11. The same compound showed a pEC50 in the assay on MRC5 of 3.77.

As to `CN(C)CCNC(=O)C(CN)(Cc1ccc(C(F)(F)F)cc1)Cc1ccc(C(F)(F)F)cc1`, the “Selectivity Index” value in the assay on Ramos [2] is reported as 4.1; in the assay on Ramos [4], 41. The compound further showed a pIC50 with Ramos [3] of 4.94. This compound also gave a pEC50 with MRC5 of 4.33.

For the compound `CN1CCN(C(=O)C(CN)(Cc2ccc(C(F)(F)F)cc2)Cc2ccc(C(F)(F)F)cc2)CC1`, the pEC50 is 3.28 in assay [1] and 3.74 with MRC5. Besides, the “Selectivity Index” value in the assay with Ramos [2] turned out to be 6.7; in the assay on Ramos [4] it was 19.6. Moreover, the negative logarithm of the IC50 (pIC50) with Ramos [3] is 4.57.

With `N=C(N)NCCCNC(=O)C(CNC(=N)N)(Cc1ccc2ccccc2c1)Cc1ccc2ccccc2c1`, the EC50 entry in assay [1] was “ND(Insoluble)”. For the same compound, the “Selectivity Index” value in the assay on Ramos [2] amounted to 9.6. Also, the pIC50 in the assay with Ramos [3] is 4.10. Besides, the pEC50 in the assay on MRC5 was 3.12.

In the case of `CN(C)CCNC(=O)C(CN)(Cc1ccc(C(C)(C)C)cc1)Cc1ccc(C(C)(C)C)cc1`, the “Selectivity Index” value in the assay with Ramos [2] amounted to 1.8; with Ramos [4], 9.8. In the assay on Ramos [3], the pIC50 is 4.55. In the assay on MRC5, this compound had a pEC50 of 4.31.

As to `CC(C)(C)c1ccc(CC(CNC(=N)N)(Cc2ccc(C(C)(C)C)cc2)C(=O)NCCCNC(=N)N)cc1`, in assay [1], the EC50 entry is “ND(Insoluble)”. Also, the “Selectivity Index” value in the assay with Ramos [2] is on record as 1. Also, the pIC50 in the assay with Ramos [3] is 4.20. Besides, the pEC50 with MRC5 is 4.19.

As for `N=C(N)NCCC[C@H](NC(=O)C(CN)(Cc1ccc(C(F)(F)F)cc1)Cc1ccc(C(F)(F)F)cc1)C(N)=O`, the figures for the pEC50 (in assay [1]; in the assay on MRC5) were 3.00 and < 3.20, respectively. Moreover, the pIC50 in the assay with Ramos [3] is < 3.60.

Regarding `CN1CCN(C(=O)C(CN)(Cc2ccc(C(C)(C)C)cc2)Cc2ccc(C(C)(C)C)cc2)CC1`, the figures for the pEC50 (in assay [1]; in the assay with MRC5) were 3.46 and 4.78, respectively. The “Selectivity Index” value in the assay with Ramos [2] is reported as 2.7; in the assay on Ramos [4], 57. The same compound had a pIC50 in the assay with Ramos [3] of 5.21.

With `CN(C)CCNC(=O)C(CN)(Cc1ccc2ccccc2c1)Cc1ccc2ccccc2c1`, the pEC50 in assay [1] was 3.66; in the assay with MRC5 it was 5.31. Also, the “Selectivity Index” value was 0.7 in the assay on Ramos [2] and 33 in the assay on Ramos [4]. Besides, in the assay with Ramos [3], the pIC50 is 5.18.

For `CN(C)CCN1CCN(C(=O)C(CN)(Cc2ccc(C(C)(C)C)cc2)Cc2ccc(C(C)(C)C)cc2)CC1`, the values for the pEC50 (in assay [1]; in the assay on MRC5) were 3.47 and 4.92, respectively. Also, the “Selectivity Index” value came out at 2.3 in the assay with Ramos [2] and 65 in the assay with Ramos [4]. This compound also gave a pIC50 in the assay on Ramos [3] of 5.28.

As for `NCCCNC(=O)C(CN)(Cc1ccc(C(F)(F)F)cc1)Cc1ccc(C(F)(F)F)cc1`, the pEC50 is 3.10 in assay [1] and 4.52 with MRC5. The “Selectivity Index” value in the assay with Ramos [2] is listed as 2.8; in the assay with Ramos [4], 72. The compound also gave a pIC50 with Ramos [3] of 4.96.

For the compound `CC(C)(C)c1ccc(CC(CN)(Cc2ccc(C(C)(C)C)cc2)C(=O)NCCN)cc1`, the pEC50 was 4.74 in assay [1] and 5.21 in the assay on MRC5. In addition, the entries for the “Selectivity Index” value in the assay with Ramos [2] and in the assay on Ramos [4] were 0.6 and 1.7, respectively. This compound had a pIC50 in the assay on Ramos [3] of 4.97.

Regarding `CN(C)CCN1CCN(C(=O)C(CN)(Cc2ccc(C(F)(F)F)cc2)Cc2ccc(C(F)(F)F)cc2)CC1`, the figures for the pEC50 (in assay [1]; in the assay with MRC5) were 2.95 and 4.16, respectively. Besides, the “Selectivity Index” value worked out at 3.6 in the assay with Ramos [2] and 58 with Ramos [4]. Also, the negative logarithm of the IC50 (pIC50) with Ramos [3] was 4.72.

With `CN(C)CCOC(=O)C(CN)(Cc1ccc(C(C)(C)C)cc1)Cc1ccc(C(C)(C)C)cc1`, the pEC50 in assay [1] was 4.28; in the assay with MRC5 it was 4.05. In addition, the “Selectivity Index” value in the assay on Ramos [2] was 2.9; in the assay on Ramos [4] it was 1.7. In addition, in the assay on Ramos [3], the negative-log IC50 (pIC50) was 4.51.

`CN(C)CCOC(=O)C(CN)(Cc1ccc2ccccc2c1)Cc1ccc2ccccc2c1`: the values for the pEC50 (in assay [1]; in the assay with MRC5) were 3.34 and 4.90, respectively. Also, the results for the “Selectivity Index” value with Ramos [2] and with Ramos [4] were 4.1 and 148, respectively. Also, in the assay on Ramos [3], the pIC50 was 5.51.

Turning to `CN1CCN(C(=O)C(CN)(Cc2ccc3ccccc3c2)Cc2ccc3ccccc3c2)CC1`, the “Selectivity Index” value with Ramos [2] came out at 2.9; with Ramos [4], 22. Besides, the negative-log IC50 (pIC50) with Ramos [3] was 4.85. The compound further had a pEC50 in the assay with MRC5 of 4.39.

With `CC(C)(C)c1ccc(CC(CN)(Cc2ccc(C(C)(C)C)cc2)C(=O)NCCCN)cc1`, the pEC50 is 3.60 in assay [1] and 4.46 in the assay on MRC5. Further, the “Selectivity Index” value in the assay on Ramos [2] stood at 2.4; in the assay with Ramos [4], 17.6. For the same compound, the pIC50 in the assay with Ramos [3] was 4.84.

Take `NCCNC(=O)C(CN)(Cc1ccc(C(F)(F)F)cc1)Cc1ccc(C(F)(F)F)cc1`: the results for the “Selectivity Index” value with Ramos [2] and with Ramos [4] were 2.5 and 60, respectively. In the assay on Ramos [3], the pIC50 is 5.15. The compound further showed a pEC50 in the assay with MRC5 of 4.75.

As to `N=C(N)NCCC[C@H](NC(=O)C(CN)(Cc1ccc2ccccc2c1)Cc1ccc2ccccc2c1)C(N)=O`, the pEC50 in assay [1] is 3.37; with MRC5, 3.26. In addition, the results for the “Selectivity Index” value in the assay on Ramos [2] and in the assay on Ramos [4] were 5.2 and 4, respectively. The compound further gave a pIC50 in the assay on Ramos [3] of 3.97.

For `CN(C)CCN1CCN(C(=O)C(CN)(Cc2ccc3ccccc3c2)Cc2ccc3ccccc3c2)CC1`, the pEC50 is 3.39 in assay [1] and 4.73 in the assay on MRC5. For the same compound, the “Selectivity Index” value in the assay on Ramos [2] was found to be 2.6; in the assay on Ramos [4], 57. In the assay on Ramos [3], this compound had a negative logarithm of the IC50 (pIC50) of 5.14.
